Measured values as given in ChEMBL document CHEMBL5356951, “Semisynthetic polymyxins with potent antibacterial activity and reduced kidney cell toxicity” (RSC Med Chem, 2023).
Converted amounts (≈) assume the structure as drawn. Positions of bridges follow the written chain, without caps; N, C: chain ends. Non-standard residues stand in square brackets, D forms with d. Residues, ends and D or L forms follow the SMILES beside them. *: point of attachment. X1 = CC[C@H](C)CCCCC(=O)*; Dab = NCC[C@H](N)C(=O)O

Legend:
[1] = test system: Escherichia coli; assay: Synergistic antibacterial activity against polymyxin-resistant Escherichia coli assessed as fractional inhibitory concentration index incubated for 18 hrs in presence of novobiocin by checkerboard assay; format: functional
Procedure, shortened: (§1)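 8 × 8 checkerboard (64 combinations, each in triplicate) against E. coli EQAS mcr-2, grown to OD600 0.5 in TSB after overnight blood agar culture. Antibiotic and synergist serially diluted in CAMHB (12.5 μg mL−1 Mg2+, 20 μg mL−1 Ca2+), inoculum 10^6 CFU mL−1, 37 °C for 18 h. OD600 normalized to growth and no-growth controls. FICi calculated from minimal synergistic concentrations and single-agent MICs; ≤0.5 taken as synergy.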

[2] = test system: Acinetobacter baumannii; assay: Antibacterial activity against multidrug-resistant Acinetobacter baumannii assessed as bacterial growth inhibition by broth microdilution assay; format: functional
Procedure, shortened: (§2)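 Broth microdilution MIC. Strains grown overnight on blood agar at 37 °C, colonies suspended in TSB and grown to OD600 0.5. Compounds dissolved in DMSO (6.4 mg mL−1 stock), diluted serially in CAMHB (12.5 μg mL−1 Mg2+, 20 μg mL−1 Ca2+) on polypropylene plates. Final inoculum 10^6 CFU mL−1, 37 °C under gas-permeable membrane. MIC is the lowest concentration with no visible growth, consistent across at least triplicate experiments.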

[3] = test system: Klebsiella pneumoniae; assay: Antibacterial activity against Klebsiella pneumoniae JS-123 assessed as bacterial growth inhibition by broth microdilution assay; format: functional
Procedure, shortened: (§3)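 Broth microdilution. Bacteria from glycerol stocks were grown overnight on blood agar at 37 °C, then colonies were suspended in TSB and grown to OD600 0.5. Compounds were dissolved in DMSO at 6.4 mg mL−1 (stock) and serially diluted in CAMHB (Mg2+ 12.5, Ca2+ 20 μg mL−1) in polypropylene plates. Inoculum was 10^6 CFU mL−1 final, incubated at 37 °C. MIC = lowest concentration without visible growth; values consistent across at least triplicate experiments.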

[4] = test system: Acinetobacter baumannii; assay: Antibacterial activity against Acinetobacter baumannii ATCC 17978 assessed as bacterial growth inhibition by broth microdilution assay; format: functional; procedure, shortened: as §2
[5] = test system: Acinetobacter baumannii; assay: Antibacterial activity against Acinetobacter baumannii ATCC 19606 assessed as bacterial growth inhibition by broth microdilution assay; format: functional; procedure, shortened: as §2
[6] = test system: Acinetobacter baumannii; assay: Antibacterial activity against Acinetobacter baumannii 2018-006 assessed as bacterial growth inhibition by broth microdilution assay; format: functional; procedure, shortened: as §2
[7] = test system: Escherichia coli; assay: Antibacterial activity against Escherichia coli ATCC 25922 assessed as bacterial growth inhibition by broth microdilution assay; format: functional; procedure, shortened: as §3
[8] = test system: Escherichia coli; assay: Synergistic antibacterial activity against polymyxin-resistant Escherichia coli assessed as fractional inhibitory concentration index incubated for 18 hrs in presence of erythromycin by checkerboard assay; format: functional; procedure, shortened: as §1
[9] = test system: Escherichia coli; assay: Synergistic antibacterial activity against polymyxin-resistant Escherichia coli assessed as fractional inhibitory concentration index incubated for 18 hrs in presence of rifampicin by checkerboard assay; format: functional; procedure, shortened: as §1
[10] = Cytotoxicity against human ciPTEC cells assessed as reduction in cell viability incubated for 24 hrs by PrestoBlue reagent based fluorescence assay; format: toxicity; conditions: read-out: TC50
Procedure, shortened: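 ciPTEC-14.4 cells, differentiated, were treated for 24 h at 37 °C with compound at 100, 250, 500 or 1000 μM in serum-free DMEM/F-12 with insulin, transferrin, selenium, hydrocortisone, EGF and triiodothyronine. Viability was measured with 10% PrestoBlue in HBSS (fluorescence ex 530/em 590 nm), corrected for reagent background and normalized to untreated, medium-only control.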

[11] = test system: Pseudomonas aeruginosa; assay: Antibacterial activity against Pseudomonas aeruginosa NRZ 03961 assessed as bacterial growth inhibition by broth microdilution assay; format: functional; procedure, shortened: as §3
[12] = test system: Escherichia coli; assay: Antibacterial activity against multidrug-resistant Escherichia coli NCTC 13846 assessed as bacterial growth inhibition by broth microdilution assay; format: functional; procedure, shortened: as §2
[13] = test system: Pseudomonas aeruginosa; assay: Antibacterial activity against Pseudomonas aeruginosa NRZ 08418 assessed as bacterial growth inhibition by broth microdilution assay; format: functional; procedure, shortened: as §3
[14] = test system: Pseudomonas aeruginosa; assay: Antibacterial activity against Pseudomonas aeruginosa ATCC 27853 assessed as bacterial growth inhibition by broth microdilution assay; format: functional; procedure, shortened: as §3
[15] = test system: Escherichia coli; assay: Antibacterial activity against Escherichia coli 1313 assessed as bacterial growth inhibition by broth microdilution assay; format: functional; procedure, shortened: as §3
[16] = test system: Klebsiella pneumoniae; assay: Antibacterial activity against Klebsiella pneumoniae ATCC 13883 assessed as bacterial growth inhibition by broth microdilution assay; format: functional; procedure, shortened: as §3
[17] = test system: Klebsiella pneumoniae; assay: Antibacterial activity against Klebsiella pneumoniae NCTC 13443 assessed as bacterial growth inhibition by broth microdilution assay; format: functional; procedure, shortened: as §3
[18] = Cytotoxicity against human ciPTEC cells assessed as reduction in cell viability at 250 uM incubated for 24 hrs by PrestoBlue reagent based fluorescence assay; format: toxicity
Procedure, shortened: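 Differentiated ciPTEC-14.4 (conditionally immortalized) cells were washed with HBSS and then exposed to 250 μM compound in serum-free supplemented DMEM/F-12 for 24 h at 37 °C. After an HBSS wash, cells were incubated with 10% PrestoBlue in HBSS at 37 °C in the dark. Fluorescence was read at ex 530/em 590 nm, background-corrected, and expressed relative to medium-only cells; triplicates.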

CC(C)CCSSC[C@@H](N)C(=O)N[C@H](C(=O)N[C@@H](CN)C(=O)N[C@H]1CCNC(=O)[C@H]([C@@H](C)O)NC(=O)[C@H](CCN)NC(=O)[C@H](CCN)NC(=O)[C@H](CC(C)C)NC(=O)[C@@H](Cc2ccccc2)NC(=O)[C@H](CCN)NC1=O)[C@@H](C)O
fractional inhibitory concentration index (FICI) [1]: 0.19 | MIC [2]: 0.25 µg/mL (≈ 0.217 µM) | MIC [3]: 0.25 µg/mL (≈ 0.217 µM) | MIC [4]: 0.25 µg/mL (≈ 0.217 µM) | MIC [5]: 0.25 µg/mL (≈ 0.217 µM) | MIC [6]: 0.25 µg/mL (≈ 0.217 µM) | MIC [7]: 1 µg/mL (≈ 0.866 µM) | fractional inhibitory concentration index (FICI) [8]: 0.27 | fractional inhibitory concentration index (FICI) [9]: 0.14 | CC50 at 24 h [10]: 130 µM | MIC [11]: 1 µg/mL (≈ 0.866 µM) | MIC [12]: 4 µg/mL (≈ 3.46 µM) | MIC [13]: 1 µg/mL (≈ 0.866 µM) | MIC [14]: 1 µg/mL (≈ 0.866 µM) | MIC [15]: ≤ 0.125 µg/mL | MIC [16]: 0.25 µg/mL (≈ 0.217 µM) | MIC [17]: 0.25 µg/mL (≈ 0.217 µM)

CC(C)C[C@@H]1NC(=O)[C@@H](Cc2ccccc2)NC(=O)[C@H](CCN)NC(=O)[C@@H](NC(=O)[C@H](CCN)NC(=O)[C@@H](NC(=O)[C@H](N)CSSCCC2CCCCC2)[C@@H](C)O)CCNC(=O)[C@H]([C@@H](C)O)NC(=O)[C@H](CCN)NC(=O)[C@H](CCN)NC1=O
MIC [2]: 1 µg/mL (≈ 0.827 µM) | MIC [3]: 2 µg/mL (≈ 1.65 µM) | MIC [4]: 1 µg/mL (≈ 0.827 µM) | MIC [5]: 0.5 µg/mL (≈ 0.414 µM) | Activity [18]: > 50% | MIC [6]: 0.5 µg/mL (≈ 0.414 µM) | MIC [7]: 1 µg/mL (≈ 0.827 µM) | MIC [11]: 4 µg/mL (≈ 3.31 µM) | MIC [12]: 8 µg/mL (≈ 6.62 µM) | MIC [13]: 4 µg/mL (≈ 3.31 µM) | MIC [14]: 2 µg/mL (≈ 1.65 µM) | MIC [15]: 2 µg/mL (≈ 1.65 µM) | MIC [16]: 1 µg/mL (≈ 0.827 µM) | MIC [17]: 2 µg/mL (≈ 1.65 µM)

CC[C@H](C)CCCCC(=O)N[C@@H](CCN)C(=O)N[C@H](C(=O)N[C@@H](CCN)C(=O)N[C@H]1CCNC(=O)[C@H]([C@@H](C)O)NC(=O)[C@H](CCN)NC(=O)[C@H](CCN)NC(=O)[C@H](CC(C)C)NC(=O)[C@@H](Cc2ccccc2)NC(=O)[C@H](CCN)NC1=O)[C@@H](C)O (X1-[Dab]T[Dab][Dab][Dab][dF]L[Dab][Dab]T; lactam 4-C)
MIC [2]: 0.5 µg/mL (≈ 0.415 µM) | MIC [3]: 0.25 µg/mL (≈ 0.208 µM) | MIC [4]: 0.25 µg/mL (≈ 0.208 µM) | MIC [5]: 0.25 µg/mL (≈ 0.208 µM) | Activity [18]: 85% | MIC [6]: 0.125 µg/mL (≈ 0.104 µM) | MIC [7]: 1 µg/mL (≈ 0.831 µM) | CC50 at 24 h [10]: 1480 µM | MIC [11]: 1 µg/mL (≈ 0.831 µM) | MIC [12]: 4 µg/mL (≈ 3.32 µM) | MIC [13]: 1 µg/mL (≈ 0.831 µM) | MIC [14]: 1 µg/mL (≈ 0.831 µM) | MIC [15]: 0.125 µg/mL (≈ 0.104 µM) | MIC [16]: 0.25 µg/mL (≈ 0.208 µM) | MIC [17]: 0.5 µg/mL (≈ 0.415 µM)

CC(C)C[C@@H]1NC(=O)[C@@H](Cc2ccccc2)NC(=O)[C@H](CCN)NC(=O)[C@@H](NC(=O)[C@H](CCN)NC(=O)[C@@H](NC(=O)[C@H](N)CSSCc2cccc(Cl)c2)[C@@H](C)O)CCNC(=O)[C@H]([C@@H](C)O)NC(=O)[C@H](CCN)NC(=O)[C@H](CCN)NC1=O
MIC [2]: 4 µg/mL (≈ 3.27 µM) | MIC [3]: 0.25 µg/mL (≈ 0.204 µM) | MIC [4]: 1 µg/mL (≈ 0.818 µM) | MIC [5]: 1 µg/mL (≈ 0.818 µM) | Activity [18]: > 50% | MIC [6]: 2 µg/mL (≈ 1.64 µM) | MIC [7]: 1 µg/mL (≈ 0.818 µM) | MIC [11]: 1 µg/mL (≈ 0.818 µM) | MIC [12]: 4 µg/mL (≈ 3.27 µM) | MIC [13]: 2 µg/mL (≈ 1.64 µM) | MIC [14]: 4 µg/mL (≈ 3.27 µM) | MIC [15]: 0.125 µg/mL (≈ 0.102 µM) | MIC [16]: 0.5 µg/mL (≈ 0.409 µM) | MIC [17]: 0.25 µg/mL (≈ 0.204 µM)

CC(C)CCSSC[C@@H](N)C(=O)N[C@H](C(=O)N[C@@H](CCN)C(=O)N[C@H]1CCNC(=O)[C@H]([C@@H](C)O)NC(=O)[C@H](CCN)NC(=O)[C@H](CCN)NC(=O)[C@H](CC(C)C)NC(=O)[C@@H](Cc2ccccc2)NC(=O)[C@H](CCN)NC1=O)[C@@H](C)O
MIC [2]: 1 µg/mL (≈ 0.856 µM) | MIC [3]: 0.25 µg/mL (≈ 0.214 µM) | MIC [4]: 1 µg/mL (≈ 0.856 µM) | MIC [5]: 0.5 µg/mL (≈ 0.428 µM) | Activity [18]: > 50% | MIC [6]: 0.5 µg/mL (≈ 0.428 µM) | MIC [7]: 1 µg/mL (≈ 0.856 µM) | MIC [11]: 2 µg/mL (≈ 1.71 µM) | MIC [12]: 8 µg/mL (≈ 6.85 µM) | MIC [13]: 1 µg/mL (≈ 0.856 µM) | MIC [14]: 1 µg/mL (≈ 0.856 µM) | MIC [15]: ≤ 0.125 µg/mL | MIC [16]: 0.5 µg/mL (≈ 0.428 µM) | MIC [17]: 0.5 µg/mL (≈ 0.428 µM)
